The record followed here is ChEMBL document CHEMBL4371044, “Celastrol Promotes Weight Loss in Diet-Induced Obesity by Inhibiting the Protein Tyrosine Phosphatases PTP1B and TCPTP in the Hypothalamus” (J Med Chem, 2018).

Molecules are shown by their SMILES. The source made the active and inactive calls. The calls are words filed in the database; no cut-off is given here. A value given as a limit tells only on which side of the number the result lay.

The target of experiment [1] is T1, Tyrosine-protein phosphatase non-receptor type 1 (Homo sapiens) (UniProt P18031).
T1 sequence (whole entry): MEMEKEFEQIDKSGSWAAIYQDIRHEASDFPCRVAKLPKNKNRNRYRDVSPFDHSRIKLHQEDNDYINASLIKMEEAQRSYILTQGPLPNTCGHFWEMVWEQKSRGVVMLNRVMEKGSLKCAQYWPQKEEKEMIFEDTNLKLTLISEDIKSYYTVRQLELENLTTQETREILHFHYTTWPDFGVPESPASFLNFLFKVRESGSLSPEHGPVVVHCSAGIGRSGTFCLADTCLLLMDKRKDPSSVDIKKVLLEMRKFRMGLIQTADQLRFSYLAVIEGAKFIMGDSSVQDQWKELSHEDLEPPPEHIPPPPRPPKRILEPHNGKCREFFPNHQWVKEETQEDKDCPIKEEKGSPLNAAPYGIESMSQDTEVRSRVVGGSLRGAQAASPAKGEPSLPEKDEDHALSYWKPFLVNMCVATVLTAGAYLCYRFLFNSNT
Put plainly: Covalent binding to human N-terminal His6-tagged PTP1B catalytic domain (1 to 298 residues) expressed in Escherichia coli strain Rosetta2 (DE3) by mass spectrometry. The method in brief:
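PTP1B at 2 mg/mL incubated 30 min with or without compound (1:5, 2% DMSO) in 50 mM Tris-HCl pH 7.5, 75 mM NaCl; C4 ZipTip cleanup; MALDI-TOF in CHCA matrix.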

The test system of experiment [2] is Mus musculus. Put plainly: Antiobesity activity in high fat diet-induced obese Ptpn1fl/fl null C57BL/6 mouse treated with rAAV-CMV-Cre-GFP for deletion of TCPTP assessed as reduction in body weight at 100 ug/kg, ip for 10 consecutive days. It is filed as functional, organism-based. The method in brief:
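Male Ptpn1fl/fl, Ptpn2fl/fl or double-floxed mice: chow 8 weeks, then high-fat diet (45% energy from fat) 12 weeks. Bilateral intra-ARC stereotaxic injection of rAAV-CMV-Cre-GFP or rAAV-CMV-GFP, 100 nL/side. After 2 weeks recovery, vehicle or 100 μg/kg ip daily at 6 pm for 10 days; body weight tracked; two-way repeated-measures ANOVA with Tukey test; means ± SEM.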

In experiment [3] the test system is Mus musculus. Put plainly: Antiobesity activity in high fat diet-induced obese Ptpn2fl/fl null C57BL/6 mouse assessed as hypophagia at 100 ug/kg, ip for 10 consecutive days. It is filed as functional, organism-based.
Experiment [4] has as its target T1, Tyrosine-protein phosphatase non-receptor type 1 (Homo sapiens). Put plainly: Reversible inhibition of human N-terminal His6-tagged PTP1B catalytic domain (1 to 298 residues) expressed in Escherichia coli strain Rosetta2 (DE3) at 10 times IC50 using DiFMUP as substrate preincubated for 30 mins followed by 100 fold compound dilution and substrate addition measured for 60 mins fluorescence assay.

The target of experiment [5] is T2, Tyrosine-protein phosphatase non-receptor type 1 (Homo sapiens, UniProt P18031).
T2 sequence (P18031 whole entry): T1 sequence (whole entry)
Put plainly: Binding affinity to human N-terminal His6-tagged PTP1B catalytic domain (1 to 298 residues) expressed in Escherichia coli strain Rosetta2 (DE3) by switch sense technology based assay. The method in brief: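 switchSENSE, fluorescence proximity mode: PTP1B1−298 immobilized on chip, analyte injected at increasing concentrations up to 100 μM at 100 μL/min in PE40 buffer (10 mM phosphate pH 7.4, 40 mM NaCl, 50 μM EGTA/EDTA, 0.05% Tween 20). Buffer rinse for dissociation, recorded at the three highest concentrations; kon, koff, KD fitted.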

In experiment [6] the target is Receptor-type tyrosine-protein phosphatase epsilon (Homo sapiens, UniProt P23469). Put plainly: Inhibition of human PTPRE (107 to 707 residues) expressed in Escherichia coli strain BL21(DE3) using DiFMUP as substrate preincubated for 10 mins followed by substrate addition and measured after 10 mins by fluorescence assay. The method in brief:
(§1)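 Selectivity panel on enzymes expressed in E. coli BL21(DE3), purified by nickel affinity then size exclusion. DiFMUP fluorescence assay run as for PTP1B/TCPTP, with per-enzyme conditions in a supplementary table; nonlinear regression for IC50; three independent experiments.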

The target in experiment [7] is T3, Tyrosine-protein phosphatase non-receptor type 2 (Homo sapiens) (UniProt P17706).
T3 sequence (whole entry): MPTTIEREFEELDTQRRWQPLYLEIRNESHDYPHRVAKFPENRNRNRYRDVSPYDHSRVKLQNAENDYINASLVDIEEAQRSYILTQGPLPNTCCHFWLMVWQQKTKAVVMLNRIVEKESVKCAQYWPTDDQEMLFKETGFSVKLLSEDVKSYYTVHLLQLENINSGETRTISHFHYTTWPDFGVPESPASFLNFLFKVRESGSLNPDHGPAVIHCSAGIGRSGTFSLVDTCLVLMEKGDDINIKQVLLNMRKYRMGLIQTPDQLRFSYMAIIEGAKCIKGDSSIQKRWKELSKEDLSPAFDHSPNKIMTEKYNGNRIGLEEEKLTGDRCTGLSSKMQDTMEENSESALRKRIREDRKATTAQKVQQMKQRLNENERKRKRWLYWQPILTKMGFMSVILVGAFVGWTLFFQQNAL
Put plainly: Non competitive inhibition of human N-terminal His6-tagged TCPTP catalytic domain (1 to 336 residues) expressed in Escherichia coli strain Rosetta2 (DE3) using DiFMUP as substrate preincubated for 10 mins followed by substrate addition and measured after 10 mins by fluorescence assay Michaelis-Menten plot analysis.

Experiment [8] has as its target T3, Tyrosine-protein phosphatase non-receptor type 2 (Homo sapiens). Put plainly: Inhibition of human N-terminal His6-tagged TCPTP catalytic domain (1 to 336 residues) expressed in Escherichia coli strain Rosetta2 (DE3) using DiFMUP as substrate preincubated for 10 mins followed by substrate addition and measured after 10 mins in presence of 0.1 mg/ml BSA by fluorescence assay. The method in brief: (§2)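 DiFMUP IC50 assay (1 nM enzyme, 10 min preincubation, substrate at Km, 37 °C, ex 358/em 455 nm), repeated as an aggregation check under three altered conditions: 10-fold enzyme (10 nM), 0.05% Tween 20, or 0.1 mg/mL BSA in buffer.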

For experiment [9], the target named is T4, Tyrosine-protein phosphatase non-receptor type 2 (Homo sapiens, UniProt P17706).
T4 sequence (P17706 whole entry): T3 sequence (whole entry)
Put plainly: Inhibition of human N-terminal His6-tagged TCPTP catalytic domain (1 to 336 residues) expressed in Escherichia coli strain Rosetta2 (DE3) using DiFMUP as substrate preincubated for 10 mins followed by substrate addition and measured after 10 mins by fluorescence assay. The method in brief:
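Tag-cleaved, SEC-purified enzyme at 1 nM, preincubated 10 min with compound at 15 concentrations from 0–500 μM (5% DMSO final) in 25 mM Bis-Tris propane pH 7.5, 50 mM NaCl, 2 mM EDTA. DiFMUP added at each construct's Km (10, 7, 10, 9 μM for PTP1B1−298, PTP1B1−393, TCPTP1−296, TCPTP1−336). Read ex 358/em 455 nm continuously 10 min at 37 °C; triplicate; log(inhibitor)-response fit.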

The nature of experiment [10]: Inhibition of mouse LMPTP-A (1 to 158 residues) expressed in Escherichia coli strain BL21(DE3) using DiFMUP as substrate preincubated for 10 mins followed by substrate addition and measured after 10 mins by fluorescence assay. A digest of the protocol: as §1
Experiment [11] addresses T3, Tyrosine-protein phosphatase non-receptor type 2 (Homo sapiens). Put plainly: Inhibition of human N-terminal His6-tagged TCPTP catalytic domain (1 to 336 residues) expressed in Escherichia coli strain Rosetta2 (DE3) using DiFMUP as substrate preincubated for 10 mins followed by substrate addition and measured after 10 mins in presence of 10 fold higher enzyme concentration by fluorescence assay. A digest of the protocol: as §2

Sequence of Receptor-type tyrosine-protein phosphatase epsilon (P23469 whole entry, the tested form may be a part): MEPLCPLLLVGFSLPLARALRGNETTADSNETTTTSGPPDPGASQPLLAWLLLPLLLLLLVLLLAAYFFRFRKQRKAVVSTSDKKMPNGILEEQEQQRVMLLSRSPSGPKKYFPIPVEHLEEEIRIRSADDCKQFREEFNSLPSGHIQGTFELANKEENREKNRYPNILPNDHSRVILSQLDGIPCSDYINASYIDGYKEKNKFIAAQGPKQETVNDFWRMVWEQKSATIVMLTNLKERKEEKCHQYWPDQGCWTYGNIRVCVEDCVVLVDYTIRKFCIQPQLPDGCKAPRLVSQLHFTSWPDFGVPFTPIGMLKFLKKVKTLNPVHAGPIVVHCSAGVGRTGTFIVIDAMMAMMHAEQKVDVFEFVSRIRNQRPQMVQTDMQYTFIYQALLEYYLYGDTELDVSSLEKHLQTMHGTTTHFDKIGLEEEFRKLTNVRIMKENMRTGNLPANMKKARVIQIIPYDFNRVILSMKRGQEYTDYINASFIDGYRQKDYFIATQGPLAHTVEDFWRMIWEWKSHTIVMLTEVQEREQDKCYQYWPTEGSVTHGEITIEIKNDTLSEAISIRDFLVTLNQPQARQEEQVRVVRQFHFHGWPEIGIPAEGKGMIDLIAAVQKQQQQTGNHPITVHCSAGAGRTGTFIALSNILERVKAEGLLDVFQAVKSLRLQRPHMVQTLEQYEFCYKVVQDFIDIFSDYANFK

For `CC1=C(O)C(=O)C=C2C1=CC=C1[C@@]2(C)CC[C@@]2(C)[C@@H]3C[C@](C)(C(=O)O)CC[C@]3(C)CC[C@]12C` [CELASTROL], the outcome (in [1]; in the experiment on Mus musculus [2]) was inactive. Moreover, the inhibition result (in the experiment with Mus musculus [3]; in [4]; in experiment [7]; in [8]; in [11]) was “Active” each time. Moreover, the Kd (usually the constant that tells how readily two partners part at equilibrium) in [5] is 6.08 µM. Moreover, the IC50 (commonly the point on the concentration scale where inhibition reaches its midpoint) in [6] was above 500 µM; in experiment [9], 18.8 µM; in experiment [10], 95.3 µM.
